Assay results from PMC3797290 (Experimental and Therapeutic Medicine, 2013).

How the values were obtained:
[1] = system: P. aeruginosa 8–97; test: Interaction study, checkerboard titration; type: cell-based, Pseudomonas aeruginosa; conditions: antibiotic in combination with RNL (ranalexin)
[2] = system: E. coli 31–97; test: Interaction study, checkerboard titration; type: cell-based, Escherichia coli
[3] = system: E. coli 7–98; test: Interaction study, checkerboard titration; type: cell-based, Escherichia coli
[4] = system: MS S. aureus 14–99; test: Interaction study, checkerboard titration; type: cell-based, Staphylococcus aureus; conditions: antibiotic in combination with RNL (ranalexin)
Outline: (§1)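 Checkerboard titration of peptide plus clinical antibiotic against representative clinical MS S. aureus isolates in polypropylene microtiter plates. […] Mueller-Hinton broth, inoculum 5×10^5 cfu/ml, 18 h at 35°C in air. MIC is the lowest concentration inhibiting visible growth. FIC index = A/MICA + B/MICB; synergy ≤0.5.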

[5] = system: MS S. aureus 21–99; test: Interaction study, checkerboard titration; type: cell-based, Staphylococcus aureus; conditions: antibiotic in combination with RNL (ranalexin)
[6] = system: MS S. aureus 56–96; test: Interaction study, checkerboard titration; type: cell-based, Staphylococcus aureus; conditions: antibiotic in combination with RNL (ranalexin)
[7] = system: MS S. aureus 15–99; test: Interaction study, checkerboard titration; type: cell-based, Staphylococcus aureus; conditions: antibiotic in combination with RNL (ranalexin)
Outline: as §1

[8] = system: P. aeruginosa; conditions: at 2 mg/l, in vitro, cited from earlier work; for effect on P. aeruginosa at 48 h: incubation continued for 48 h
[9] = system: E. coli ATCC 25922; test: Interaction study, checkerboard titration; type: cell-based, Escherichia coli; conditions: antibiotic in combination with RNL (ranalexin)
[10] = antibiotic in combination with MG II (magainin II)
[11] = antibiotic in combination with RNL (ranalexin)

Molecule	FIC index [1]	FIC index [2, 10]	FIC index [3, 10]	FIC index [4]	FIC index [5]	FIC index [6]	FIC index [7]	FIC index [2, 11]	effect on P. aeruginosa cell growth at 24 h [8]	effect on P. aeruginosa at 48 h [8]	FIC index [9]	FIC index [3, 11]
CC(C)(O/N=C(\C(=O)N[C@@H]1C(=O)N2C(C(=O)[O-])=C(C[n+]3ccccc3)CS[C@H]12)c1csc(N)n1)C(=O)O [CAZ, ceftazidime]	1.500	0.187	0.312									
CC[C@H]1OC(=O)[C@H](C)[C@@H](O[C@H]2C[C@@](C)(OC)[C@@H](O)[C@H](C)O2)[C@H](C)[C@@H](O[C@@H]2O[C@H](C)C[C@H](N(C)C)[C@H]2O)[C@](C)(OC)C[C@@H](C)C(=O)[C@H](C)[C@@H](O)[C@]1(C)O [CLR, clarithromycin]	0.375	1.500	1.500	0.250	0.250	0.312	0.187	0.312	no effect on cell growth	bactericidal	0.375	0.312
CO/N=C(\C(=O)N[C@@H]1C(=O)N2C(C(=O)O)=C(CSc3nc(=O)c(=O)[nH]n3C)CS[C@H]12)c1csc(N)n1 [CRO, ceftriaxone]	0.750	0.312	0.250	1.000	1.500	1.500	1.250	1.250			1.000	1.250
C[C@H]1c2cccc(O)c2C(=O)C2=C(O)[C@]3(O)C(=O)C(C(N)=O)=C(O)[C@@H](N(C)C)[C@@H]3[C@@H](O)[C@@H]21 [D, doxycycline]	0.312	1.250	2.000	0.312	0.187	0.312	0.250	0.375			0.312	0.312
C[C@@H](O)[C@H]1C(=O)N2C(C(=O)O)=C(S[C@@H]3CN[C@H](C(=O)N(C)C)C3)[C@H](C)[C@H]12 [MEM, meropenem]	1.000	0.375	0.375	1.250	1.500	1.250	1.500	1.000			0.750	1.500
CCN1CCN(C(=O)N[C@@H](C(=O)N[C@@H]2C(=O)N3[C@@H]2SC(C)(C)[C@@H]3C(=O)O)c2ccccc2)C(=O)C1=O [PIP, piperacillin]	1.000	0.312	0.250					1.250			0.750	1.000
CC[C@H]1OC(=O)[C@H](C)[C@@H](O[C@H]2C[C@@](C)(OC)[C@@H](O)[C@H](C)O2)[C@H](C)[C@@H](O[C@@H]2O[C@H](C)C[C@H](N(C)C)[C@H]2O)[C@](C)(O)C[C@@H](C)C(=O)[C@H](C)[C@@H](O)[C@]1(C)O [erythromycin]									no effect on cell growth	bactericidal		
amoxicillin-clavulanate [AMC]	1.000	0.312	0.187	1.000			1.500				1.500	1.000
polymyxin E [POL-E]	0.250	1.500						0.250			0.187	0.312
